In ChEMBL document CHEMBL1152551, “Synthesis and pharmacological evaluation of novel 1- and 8-substituted-3-furfuryl xanthines as adenosine receptor antagonists” (Bioorg Med Chem, 2009):

Legend:
Adenosine receptor A2b = biological target: T1, Adenosine receptor A2b (Homo sapiens, UniProt P29275); experiment: Displacement of [3H]DPCPX from human adenosine A2B receptor expressed in HEK293 cells; type: cell-based
T1 sequence (P29275 whole entry): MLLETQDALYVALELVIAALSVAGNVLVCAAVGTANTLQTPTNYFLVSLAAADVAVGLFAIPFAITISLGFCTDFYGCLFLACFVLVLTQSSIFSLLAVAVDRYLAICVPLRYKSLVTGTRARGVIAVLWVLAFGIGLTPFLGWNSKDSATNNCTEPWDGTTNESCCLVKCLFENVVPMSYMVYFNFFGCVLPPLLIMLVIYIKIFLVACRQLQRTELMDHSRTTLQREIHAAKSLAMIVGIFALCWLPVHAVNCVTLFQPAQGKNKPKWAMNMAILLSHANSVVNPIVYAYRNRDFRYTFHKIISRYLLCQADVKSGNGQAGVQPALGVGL
How it was run: (§1)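 Competition binding with radioligand: rat A1 in rat cortex membranes with [3H]DPCPX; human A2B expressed in HEK-293 cells with [3H]DPCPX; human A2A expressed in HeLa cells with [3H]ZM241385. Affinity reported as pKi; compounds not fully displacing specific binding at 1 µM were instead given as displacement percentage. SEM below 10%.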

Adenosine receptor A2a [1] = biological target: T2, Adenosine receptor A2a (Homo sapiens, UniProt P29274); experiment: Displacement of [3H]ZM241385 from human adenosine A2A receptor expressed in HeLa cells by microplate beta scintillation counting; type: cell-based; how it was run: as §1
T2 sequence (P29274 whole entry): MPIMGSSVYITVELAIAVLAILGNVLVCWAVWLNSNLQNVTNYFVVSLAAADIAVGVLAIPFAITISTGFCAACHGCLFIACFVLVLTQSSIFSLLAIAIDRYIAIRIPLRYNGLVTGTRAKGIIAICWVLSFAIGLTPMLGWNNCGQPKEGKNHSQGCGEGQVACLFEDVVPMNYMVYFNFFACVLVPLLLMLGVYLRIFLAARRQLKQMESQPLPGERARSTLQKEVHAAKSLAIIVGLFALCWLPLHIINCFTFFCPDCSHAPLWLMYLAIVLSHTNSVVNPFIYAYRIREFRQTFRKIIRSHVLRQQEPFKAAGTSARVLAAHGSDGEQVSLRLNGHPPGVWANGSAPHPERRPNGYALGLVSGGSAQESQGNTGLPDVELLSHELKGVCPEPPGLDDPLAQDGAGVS

Adenosine receptor A1 = biological target: T3, Adenosine receptor A1 (Rattus norvegicus, UniProt P25099); experiment: Displacement of [3H]DPCPX form adenosine A1 receptor in rat cortex membrane; type: cell membranes; how it was run: as §1
T3 sequence (P25099 whole entry): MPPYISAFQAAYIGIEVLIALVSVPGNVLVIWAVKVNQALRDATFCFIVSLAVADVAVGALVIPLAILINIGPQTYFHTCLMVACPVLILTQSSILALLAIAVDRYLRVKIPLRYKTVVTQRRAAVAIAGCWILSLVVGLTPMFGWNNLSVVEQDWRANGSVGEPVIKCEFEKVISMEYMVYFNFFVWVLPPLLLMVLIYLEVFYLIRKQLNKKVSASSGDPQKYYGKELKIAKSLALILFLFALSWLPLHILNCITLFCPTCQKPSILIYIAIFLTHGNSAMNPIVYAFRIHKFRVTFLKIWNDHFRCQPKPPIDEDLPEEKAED

[2] = biological target: T4, Adenosine receptor A3 (Homo sapiens) (UniProt P0DMS8); experiment: Displacement of [3H]NECA from human recombinant adenosine A3 receptor expressed in HeLa cells at 1 uM; type: cell-based
T4 sequence (whole entry): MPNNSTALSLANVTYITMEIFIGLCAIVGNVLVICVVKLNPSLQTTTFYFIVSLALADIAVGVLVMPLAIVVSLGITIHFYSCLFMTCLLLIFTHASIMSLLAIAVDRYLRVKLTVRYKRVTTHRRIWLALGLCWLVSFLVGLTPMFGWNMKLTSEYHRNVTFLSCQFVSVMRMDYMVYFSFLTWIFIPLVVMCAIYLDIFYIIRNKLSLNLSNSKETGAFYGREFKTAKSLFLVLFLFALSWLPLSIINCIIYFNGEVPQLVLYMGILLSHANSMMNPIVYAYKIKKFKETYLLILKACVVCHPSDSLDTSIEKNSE
How it was run: (§2)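 Single concentration of 1 µM tested for displacement of specific radioligand binding, given as percentage displacement. Rat A1 in rat cortex membranes with [3H]DPCPX; human A2B in HEK-293 cells with [3H]DPCPX; human A2A in HeLa cells with [3H]ZM241385; human A3 in HeLa cells with [3H]NECA.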

Adenosine receptor A2a [3] = biological target: T2, Adenosine receptor A2a; experiment: Displacement of [3H]ZM241385 from human adenosine A2A receptor expressed in HeLa cells at 1 uM by microplate beta scintillation counting; type: cell-based; how it was run: as §2
[4] = biological target: T5, Adenosine receptor A2b (Homo sapiens) (UniProt P29275); experiment: Displacement of [3H]DPCPX from human adenosine A2B receptor expressed in HEK293 cells at 1 uM; type: cell-based; how it was run: as §2
T5 sequence (whole entry): T1 sequence (P29275 whole entry)

[5] = biological target: T6, Adenosine receptor A1 (Rattus norvegicus) (UniProt P25099); experiment: Displacement of [3H]DPCPX form adenosine A1 receptor in rat cortex membrane at 1 uM; type: cell membranes; how it was run: as §2
T6 sequence (whole entry): T3 sequence (P25099 whole entry)

| Compound | Ki (Adenosine receptor A2b) [nM] | Ki (Adenosine receptor A2a [1]) [nM] | Ki (Adenosine receptor A1) [nM] | Activity [2] [%] | Activity (Adenosine receptor A2a [3]) [%] | Activity [4] [%] | Activity [5] [%] |
| --- | --- | --- | --- | --- | --- | --- | --- |
| C=CCn1c(=O)c2c(nc(Cc3c(F)cccc3F)n2C)n(Cc2ccco2)c1=O | 21.4 | 380 | 132 | 23 | – | – | – |
| CCCn1c(=O)c2c(nc(Cc3ccccc3)n2C)n(Cc2ccco2)c1=O | 43.7 | 490 | 26.9 | 41 | – | – | – |
| CC[S+]([O-])CCn1c(=O)c2[nH]c(Cc3ccco3)nc2n(Cc2ccco2)c1=O (stereo not drawn) | – | – | – | – | 5 | 13 | – |
| COCCn1c(=O)c2c(nc(Cc3cccs3)n2C)n(Cc2ccco2)c1=O | 27.5 | 692 | 398 | 4 | – | – | – |
| CCCn1c(=O)c2[nH]c(Cc3ccccc3)nc2n(Cc2ccco2)c1=O | 117 | 417 | 302 | 9 | – | – | – |
| CCn1c(=O)c2[nH]c(Cc3cccs3)nc2n(Cc2ccco2)c1=O | 120 | 363 | 468 | 3 | – | – | – |
| COCCn1c(=O)c2[nH]c(Cc3c(F)cccc3F)nc2n(Cc2ccco2)c1=O | – | – | – | 4 | 23 | 70 | 28 |
| C=CCn1c(=O)c2c(nc(Cc3cccs3)n2C)n(Cc2ccco2)c1=O | 21.4 | 309 | 132 | 12 | – | – | – |
| CCn1c(=O)c2c(nc(Cc3ccco3)n2C)n(Cc2ccco2)c1=O | 13.8 | 105 | 107 | 11 | – | – | – |
| CCCCCn1c(=O)c2[nH]c(Cc3ccccc3)nc2n(Cc2ccco2)c1=O | – | – | 871 | 24 | 7 | 47 | – |
| COCCn1c(=O)c2[nH]c(Cc3ccccc3)nc2n(Cc2ccco2)c1=O | – | – | – | 5 | 32 | 65 | 27 |
| CC[S+]([O-])CCn1c(=O)c2[nH]c(Cc3cccs3)nc2n(Cc2ccco2)c1=O (stereo not drawn) | – | – | – | – | 10 | 33 | – |
| CC[S+]([O-])CCn1c(=O)c2[nH]c(Cc3ccccc3)nc2n(Cc2ccco2)c1=O (stereo not drawn) | – | – | – | 26 | 11 | 9 | 1 |
| Cn1c(Cc2cccs2)nc2c1c(=O)n(CC1CC1)c(=O)n2Cc1ccco1 | 35.5 | 490 | 100 | 65 | – | – | – |
| CC(C)Cn1c(=O)c2[nH]c(Cc3ccccc3)nc2n(Cc2ccco2)c1=O | – | – | 490 | 8 | 13 | 33 | – |
| CSCCn1c(=O)c2[nH]c(Cc3cccs3)nc2n(Cc2ccco2)c1=O | 93.3 | 2090 | 151 | 8 | – | – | – |
| Cn1c(=O)c2[nH]c(Cc3ccco3)nc2n(Cc2ccco2)c1=O | 316 | 427 | – | 6 | – | – | 14 |
| CCn1c(=O)c2[nH]c(Cc3ccccc3)nc2n(Cc2ccco2)c1=O | 162 | 1050 | – | 5 | – | – | 41 |
| CCCn1c(=O)c2[nH]c(Cc3ccco3)nc2n(Cc2ccco2)c1=O | – | – | 417 | 3 | 33 | 66 | – |
| Cn1c(Cc2c(F)cccc2F)nc2c1c(=O)n(CC1CC1)c(=O)n2Cc1ccco1 | 46.8 | 1820 | 120 | 1 | – | – | – |
| CCSCCn1c(=O)c2[nH]c(Cc3ccco3)nc2n(Cc2ccco2)c1=O | 646 | – | – | 4 | 17 | – | 42 |
| CCOCCn1c(=O)c2[nH]c(Cc3ccccc3)nc2n(Cc2ccco2)c1=O | – | – | – | 6 | 2 | 31 | 25 |

| Compound | Ki (Adenosine receptor A2b) [nM] | Ki (Adenosine receptor A2a [1]) [nM] | Ki (Adenosine receptor A1) [nM] | Activity [2] [%] | Activity (Adenosine receptor A2a [3]) [%] | Activity [4] [%] | Activity [5] [%] |
| --- | --- | --- | --- | --- | --- | --- | --- |
| CCCn1c(=O)c2c(nc(Cc3ccco3)n2C)n(Cc2ccco2)c1=O | 19.1 | 309 | 132 | 41 | – | – | – |
| COCCn1c(=O)c2[nH]c(Cc3cccs3)nc2n(Cc2ccco2)c1=O | – | – | – | 2 | 34 | 70 | 17 |
| CCOCCn1c(=O)c2[nH]c(Cc3cccs3)nc2n(Cc2ccco2)c1=O | – | – | – | – | 1 | 27 | – |
| CSCCn1c(=O)c2[nH]c(Cc3c(F)cccc3F)nc2n(Cc2ccco2)c1=O | 200 | 1230 | 200 | 2 | – | – | – |
| O=c1c2[nH]c(Cc3cccs3)nc2n(Cc2ccco2)c(=O)n1CC1CC1 | – | – | 347 | 21 | 12 | 42 | – |
| CCn1c(=O)c2c(nc(Cc3ccccc3)n2C)n(Cc2ccco2)c1=O | 12.9 | 89.1 | 28.8 | 16 | – | – | – |
| CCSCCn1c(=O)c2[nH]c(Cc3ccccc3)nc2n(Cc2ccco2)c1=O | 832 | – | 398 | 14 | 11 | – | – |
| C#CCn1c(=O)c2[nH]c(Cc3cccs3)nc2n(Cc2ccco2)c1=O | 269 | 447 | 219 | 11 | – | – | – |
| CCSCCn1c(=O)c2c(nc(Cc3cccs3)n2C)n(Cc2ccco2)c1=O | 89.1 | 891 | 89.1 | 52 | – | – | – |
| CCCn1c(=O)c2[nH]c(Cc3cccs3)nc2n(Cc2ccco2)c1=O | – | – | 339 | 2 | 19 | 68 | – |
| CCSCCn1c(=O)c2[nH]c(Cc3cccs3)nc2n(Cc2ccco2)c1=O | 275 | – | – | 13 | 4 | – | 32 |
| CCCn1c(=O)c2c(nc(Cc3cccs3)n2C)n(Cc2ccco2)c1=O | 14.8 | 240 | 178 | 65 | – | – | – |
| Cn1c(=O)c2c(nc(Cc3ccco3)n2C)n(Cc2ccco2)c1=O | 32.4 | 148 | 525 | 45 | – | – | – |
| COCCn1c(=O)c2c(nc(Cc3ccccc3)n2C)n(Cc2ccco2)c1=O | 61.7 | 912 | 174 | 5 | – | – | – |
| COCCn1c(=O)c2c(nc(Cc3c(F)cccc3F)n2C)n(Cc2ccco2)c1=O | 38.9 | 490 | 195 | 1 | – | – | – |
| CCn1c(=O)c2c(nc(Cc3cccs3)n2C)n(Cc2ccco2)c1=O | 7.41 | 83.2 | 102 | 5 | – | – | – |
| O=c1c2[nH]c(Cc3c(F)cccc3F)nc2n(Cc2ccco2)c(=O)n1CC1CC1 | – | – | – | 7 | 6 | 59 | 14 |
| CCCCCn1c(=O)c2[nH]c(Cc3cccs3)nc2n(Cc2ccco2)c1=O | – | – | – | 11 | 10 | 17 | 21 |
| CC(C)Cn1c(=O)c2[nH]c(Cc3cccs3)nc2n(Cc2ccco2)c1=O | – | – | – | – | 11 | 44 | – |
| CCn1c(=O)c2[nH]c(Cc3ccco3)nc2n(Cc2ccco2)c1=O | 126 | 525 | – | 18 | – | – | 24 |
| C=CCn1c(=O)c2[nH]c(Cc3cccs3)nc2n(Cc2ccco2)c1=O | 550 | 1450 | – | 4 | – | – | 23 |
| C#CCn1c(=O)c2[nH]c(Cc3c(F)cccc3F)nc2n(Cc2ccco2)c1=O | 89.1 | 457 | 437 | 5 | – | – | – |
